High-throughput results (PubChem)
Rev-erbA mod: Rev-erb alpha (human) modulation | P20393 | Rev-erbα–FITC-DNA binding, fluorescence polarization, 90 min | activity, % at 10 µM | 0.79% of 370,000 active | AID 1259318;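 active = activity above about 14%, limit read from the data; passing the limit was not always enough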;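 also: 0% = DMSO wells with 35 nM protein and 100% = DMSO wells with 750 nM protein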
PG9 binder: small molecules binding HIV-1 gp120 antibody PG9; TR-FRET gp120-PG9 antibody binding; inhibition, % at 6.7 µM; 0.43% of 360,000 active; in the data active = inhibition above about 8.5%
NR2E3 ag-1: human photoreceptor-specific nuclear receptor agonism; CHO-S Gal4-NCOR/VP16-NR2E3 two-hybrid, luciferase; inhibition of corepressor binding, % at 3.98 µM; Q9Y5X4; 0.35% of 360,000 active;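 active = inhibition above the mean of all tested compounds plus 3 SD, cut at about 70% in these data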;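 also: 0% = DMSO with NR2E3 transfected cells and 100% = cells lacking NR2E3 construct; higher means lower luciferase signal from less NR2E3 corepressor binding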
Target sequence (Q9Y5X4 whole entry, looked up, the tested form may be a part): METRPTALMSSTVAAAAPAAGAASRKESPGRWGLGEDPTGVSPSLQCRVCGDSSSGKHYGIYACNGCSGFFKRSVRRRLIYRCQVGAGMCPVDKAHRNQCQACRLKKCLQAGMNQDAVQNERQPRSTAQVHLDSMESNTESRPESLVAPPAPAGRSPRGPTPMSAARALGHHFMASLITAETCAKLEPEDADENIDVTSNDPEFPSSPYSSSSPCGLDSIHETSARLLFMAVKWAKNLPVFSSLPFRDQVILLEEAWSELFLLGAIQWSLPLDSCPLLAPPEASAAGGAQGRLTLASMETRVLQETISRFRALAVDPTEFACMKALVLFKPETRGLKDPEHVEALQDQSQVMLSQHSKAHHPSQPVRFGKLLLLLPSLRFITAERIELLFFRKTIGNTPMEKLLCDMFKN
GalR3 antagonist: blocks the human galanin receptor 3. 0.44% of 360,000 active. O60755. inhibition, % at 3 µM. AID 651719. HEK293 GalR3-CNG cAMP membrane potential fluorescence; galR3 body fused to GalR1 C-terminus;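 active = inhibition above the screen-wide average plus 3 SD, cut at about 13% in these data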;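 also: forskolin and galanin both at EC90 stimulate the cells; cAMP rise reported by CNG channel membrane potential dye signal; 0% = forskolin plus galanin with DMSO and 100% = forskolin alone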
Target sequence (O60755 1-299 limits assumed): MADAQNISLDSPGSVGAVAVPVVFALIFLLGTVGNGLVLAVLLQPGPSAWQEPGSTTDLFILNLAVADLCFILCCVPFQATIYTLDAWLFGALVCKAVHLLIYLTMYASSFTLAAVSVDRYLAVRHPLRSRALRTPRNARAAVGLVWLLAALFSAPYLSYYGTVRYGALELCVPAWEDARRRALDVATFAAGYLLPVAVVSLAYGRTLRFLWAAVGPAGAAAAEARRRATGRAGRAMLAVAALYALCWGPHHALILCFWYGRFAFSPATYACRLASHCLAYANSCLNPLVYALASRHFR
NR2E3 ag-2: agonists of human nuclear receptor NR2E3; inhibition of corepressor binding, % at 4.78 µM; 0.12% of 320,000 active; Q9Y5X4; GST-NR2E3/biotin-RetCOR TR-FRET, 1536-well;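 active = percent inhibition above the cutoff of mean plus 3 SD of all tested compounds, set per screening campaign, cut at about 20% in these data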;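 also: 0% = DMSO wells and 100% = biotin wells as full block of FRET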
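Material: NR2E3–RetCOR corepressor complex | Quantity: 1.35 nM GST-tagged NR2E3 final | Schedule: 5 h at 4 °C | Replication: Singlicate compound wells | Reagent: RetCOR corepressor, biotinylated, 7 nM | Controls: Biotin wells as high control, 0.6% DMSO wells as low control | Signal: TR-FRET, Eu(K)-anti-GST donor, streptavidin-D2 acceptor, ex 340, em 617/671 nm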
NR1D1 mod conf: confirmation of modulators of human Rev-erb alpha DNA binding; 61% of 3,000 active; shares compounds with Rev-erbA mod; activation, % at 25 µM; Rev-erb alpha FITC-DNA binding, fluorescence polarization, 90 min;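 active = activation at or above a set limit, or at least 3 SD above the negative control mean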;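 also: 0% = 35 nM protein with DMSO and 100% = 750 nM protein high control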
RORg counter: affects RORgamma DNA binding in a Rev-erb alpha counter-screen. shares compounds with Rev-erbA mod. purified RORgamma protein-FITC-DNA binding, fluorescence polarization. IC50, µM. 8% of 910 active. AID 1259320;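 active = Compounds whose fitted half-maximal concentration for disrupting protein-DNA binding is below 10 micromolar; the record names Rev-erb in its text, so the target is in doubt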
Starred values were filed as active, the others as inactive; . = not tested or not shown. Only some compounds are listed: those with a hit (about 1.8% of all), similar ones and a draw of the others.

SMILES	Rev-erbA mod	PG9 binder	NR2E3 ag-1	GalR3 antagonist	NR2E3 ag-2	NR1D1 mod conf	others
CN(C)c1cccc(/C=C2\CC3(OC(=O)c4ccc(F)cc4)CCCN2C3)c1 (stereo unspecified)	4.5	.	.	.	.	.
CCOC(=O)c1sc(NC(=O)CSc2nc(C)cc(C)c2C#N)c(C#N)c1C	23.6*	-0.3	-20.8	-6.4	0.5	14.4
Cc1nc(SCc2ccccc2)c2oc3ccccc3c2n1	2.4	0.1	-0.2	-4.6	4.1	.
COC(=O)C1CN(Cc2cn(Cc3ccc(Cl)cc3)nn2)CCS(=O)(=O)N1Cc1ccc(OC)cc1 (stereo unspecified)	-0.8	.	.	.	.	.
O=C(CSc1nc2ccsc2c(=O)n1Cc1ccccc1)NCc1ccco1	17.5*	15.7*	-15.2	-5.3	0.1	5.2
CCc1cc(-c2n[nH]c(C)c2-c2nc3ccccc3s2)c(O)cc1OCC(=O)NN	13.4*	1.2	2.6	-4.3	3.8	3.9
CC(=O)c1sc(NC(=O)COc2ccccc2)nc1C	1.1	5.3	-67.6	-4.7	4.8	.
CCCSc1nc(N)c(C#N)c(-c2ccc(C)cc2)c1C#N	66.4*	7.2	2.6	-6.5	7.3	32.5*
COc1ccc(Cn2c3ccc(OC)cc3c3nc4ccccc4nc32)cc1	25.4*	-0.9	-6.8	-2.7	-1.6	22.7*
COC(=O)c1c(-c2cccc3ccccc23)csc1NC(=O)Cc1ccc(OC)c(OC)c1	19.5*	-1.2	23.7	-0.9	1.8	30.0*
FC(F)(F)Oc1ccc(Cn2ccc3ccc(-c4ccc5ccn(Cc6ccccc6)c5c4)cc32)cc1	0.2	.	.	.	.	.
CCOc1ccc(CCNC(=O)COC(=O)c2ccc(S(=O)(=O)N3CCCC3)cc2)cc1OCC	-6.9	-0.3	0.1	-4.8	0.2	.
CCOc1cccc(-c2nnc3sc(-c4cc(OC)c(OC)c(OC)c4)nn23)c1	24.9	0.1	4.9	-2.5	4.1	.
CCOc1ccc(NC(=O)c2sc(NC(C)=O)c(C(=O)OC)c2C)cc1	30.9*	2.6	-29.2	-4.8	-0.5	6.2
Cc1nnsc1-c1onc(C)c1C(=O)Nc1cc(Cl)cc(Cl)c1	24.8*	-1.1	-20.7	-8.2	0.7	11.5
CCCNC(=O)CS(=O)(=O)Cc1nc(-c2cccc(OC)c2)oc1C	-5.6	-1.0	9.6	.	4.3	.
COc1cc(-c2cc(-c3ccc(N)cc3)[nH]c(=O)c2C#N)cc(OC)c1OC	25.0*	-0.8	-5.7	-10.4	2.4	15.1
COc1ccc(C(=O)NCC2CCN(C(=O)C(=O)c3cc4ccccc4o3)CC2)c(OC)c1	-5.6	-0.4	.	-5.3	.	.
CCN1C(=O)/C(=C/c2ccc(N3CCCC3)cc2)NC1=S	56.3*	-8.8	6.5	-2.9	-2.3	48.7*	RORg counter=>40
Cc1ccc(-c2nc3ncccn3c2NC(=O)c2ccccc2)cc1	1.7	.	.	.	.	.
CC(=O)[C@@H]1[C@@H]2C(=O)N(Cc3ccccc3)C(=O)[C@@H]2C2c3ccccc3C=CN21 (stereo partly specified)	25.9*	0.3	-3.3	-5.8	-0.7	27.5*
COc1cc2c(cc1NC(=O)CN1CCN(S(=O)(=O)c3ccc(C)cc3)CC1)oc1ccccc12	26.6*	-0.8	11.6	0.5	4.9	18.6*
Nc1ccc2nc3c(=O)n(C4CCCCC4)c(=O)[nH]c3nc2c1	76.6*	-4.6	-58.2	-5.0	-6.9	82.7*	RORg counter=>40
Cc1ccc2c(C(=O)CSc3ccccc3)c(C)[nH]c2c1	30.3*	-5.3	-24.3	1.4	-5.6	28.2*
CN1C(=O)N(C)c2ccc(Br)c3cccc1c23	89.0*	-1.7	-39.2	-7.9	.	81.0*	RORg counter=>40
SMILES	Rev-erbA mod	PG9 binder	NR2E3 ag-1	GalR3 antagonist	NR2E3 ag-2	NR1D1 mod conf	others
COc1ccc(CCNc2nc3ccccc3n3nnnc23)cc1OC	30.3*	-0.3	-88.2	1.6	0.3	22.2*
c1ccc(Nc2ncnc3sccc23)cc1	2.7	-1.4	-9.5	-7.5	-1.1	.
COc1ccccc1C(=O)NCCNc1nc2cc(C)cc(C)c2cc1C#N	3.8	0.0	10.8	-6.4	5.9	.
C=CCc1cccc(C2Nc3ccccc3C(=O)N2O)c1O (stereo unspecified)	59.8*	0.3	-66.6	0.0	0.3	31.8*	RORg counter=>40
O=c1oc(-c2ccccc2)c(-c2ccccc2)c2ccccc12	-4.6	1.0	15.3	-0.9	.	.
CNC(=O)C12CCC(C)(c3nc4cc(C)c(C)cc4nc31)C2(C)C (stereo unspecified)	-2.5	0.6	1.5	-3.6	3.8	.
Cc1c(N2C(=O)/C(=C/c3ccc(N(C)C)cc3)N(C)C2=S)c(=O)n(-c2ccccc2)n1C	22.5*	-16.6	10.4	0.0	.	19.0*
CCOC(=O)CC(=O)CSc1nc(N)c(C#N)c(-c2ccc(Cl)cc2)c1C#N	13.8	0.5	-29.3	-6.6	6.2	.
CCSc1nc2ccc(C)cc2cc1C#N	30.1*	-0.7	11.9	-6.6	1.5	12.4
COc1ccc(CN(CCN2CCOCC2)C(=O)c2cc(Cl)ccc2F)cc1OC	-3.0	.	.	.	.	.
O=C(NCc1cc(C(F)(F)F)ccc1Cl)c1cccc2c1C(=O)c1ccc(Cl)cc1S2(=O)=O	31.7*	-1.0	.	-2.5	.	49.5*	RORg counter=>40
CC(COc1ccccc1)NC(C)[C@H](O)c1ccc(O)cc1 (stereo partly specified)	4.2	.	.	.	.	.
COc1ccc(Sc2nc3ccccc3n3c(C(F)(F)F)nnc23)cc1	55.8*	-4.6	-8.0	-5.0	1.7	34.1*	RORg counter=>40
COc1ccc2nc(SCC(=O)NCC3CCCO3)c(C#N)cc2c1 (stereo unspecified)	-1.8	-0.4	-18.1	-10.2	3.3	.
O=S(=O)(c1ccc2nc(N3CCN(c4ccccc4F)CC3)ccc2c1)N1CCCCC1	41.1*	0.1	9.9	-5.6	-0.9	30.6*	RORg counter=>40
O=c1c(Cl)c(N2CCN(S(=O)(=O)c3ccc(F)cc3)CC2)cnn1-c1cccc(Cl)c1	27.9*	-0.2	-21.0	-3.0	0.7	27.5*
CCCCNC(=O)NS(=O)(=O)c1ccc(NC(=O)CSc2ncnc3scc(-c4ccc(C)cc4)c23)cc1	-4.2	.	.	.	.	.
COC(=O)c1ccc(C(=O)OC)c(NC2=NS(=O)(=O)c3ccccc32)c1	21.4*	2.3	7.5	-5.6	-0.8	-4.7
Brc1cccc(Cn2ccc3ccc(-c4ccc5ccn(Cc6cccc(Br)c6)c5c4)cc32)c1	10.4	.	.	.	.	.
CCOc1ccccc1NC(=O)CSC1=C(C#N)C(c2ccco2)C(C(=O)Nc2nc3ccccc3s2)=C(C)N1 (stereo unspecified)	66.1*	1.1	-26.2	0.1	1.1	54.3*	RORg counter=>40
CCOc1cccc(-c2nnc(SCC(=O)Nc3ccc4c(c3)OCO4)n2N)c1	-10.7	.	.	.	.	.
